Experimental data taken from ChEMBL document CHEMBL2016534 (ACS Med Chem Lett, 2011).
Values belong to the compound of their own block, whether it stands above or below them. Active and inactive are the calls of the source. The calls are words filed in the database; no cut-off is given here.

Tests used:
NCI-H460 = test: Cytotoxicity against human NCI-H460 cells harboring PI3KCA mutation by MTT assay; format: functional, cell-based
NCI-H1975 = test: Cytotoxicity against human NCI-H1975 cells harboring PI3KCA mutation by MTT assay; format: functional, cell-based
NCI-H23 = test: Cytotoxicity against human NCI-H23 cells harboring PTEN mutation by MTT assay; format: functional, cell-based
NCI-H1650 = test: Cytotoxicity against PTEN deficient human NCI-H1650 cells by MTT assay; format: functional, cell-based
[1] = target: T1, Phosphatidylinositol 4,5-bisphosphate 3-kinase catalytic subunit delta isoform (Homo sapiens) (UniProt O00329); test: Inhibition of PI3Kdelta
T1 sequence (whole entry): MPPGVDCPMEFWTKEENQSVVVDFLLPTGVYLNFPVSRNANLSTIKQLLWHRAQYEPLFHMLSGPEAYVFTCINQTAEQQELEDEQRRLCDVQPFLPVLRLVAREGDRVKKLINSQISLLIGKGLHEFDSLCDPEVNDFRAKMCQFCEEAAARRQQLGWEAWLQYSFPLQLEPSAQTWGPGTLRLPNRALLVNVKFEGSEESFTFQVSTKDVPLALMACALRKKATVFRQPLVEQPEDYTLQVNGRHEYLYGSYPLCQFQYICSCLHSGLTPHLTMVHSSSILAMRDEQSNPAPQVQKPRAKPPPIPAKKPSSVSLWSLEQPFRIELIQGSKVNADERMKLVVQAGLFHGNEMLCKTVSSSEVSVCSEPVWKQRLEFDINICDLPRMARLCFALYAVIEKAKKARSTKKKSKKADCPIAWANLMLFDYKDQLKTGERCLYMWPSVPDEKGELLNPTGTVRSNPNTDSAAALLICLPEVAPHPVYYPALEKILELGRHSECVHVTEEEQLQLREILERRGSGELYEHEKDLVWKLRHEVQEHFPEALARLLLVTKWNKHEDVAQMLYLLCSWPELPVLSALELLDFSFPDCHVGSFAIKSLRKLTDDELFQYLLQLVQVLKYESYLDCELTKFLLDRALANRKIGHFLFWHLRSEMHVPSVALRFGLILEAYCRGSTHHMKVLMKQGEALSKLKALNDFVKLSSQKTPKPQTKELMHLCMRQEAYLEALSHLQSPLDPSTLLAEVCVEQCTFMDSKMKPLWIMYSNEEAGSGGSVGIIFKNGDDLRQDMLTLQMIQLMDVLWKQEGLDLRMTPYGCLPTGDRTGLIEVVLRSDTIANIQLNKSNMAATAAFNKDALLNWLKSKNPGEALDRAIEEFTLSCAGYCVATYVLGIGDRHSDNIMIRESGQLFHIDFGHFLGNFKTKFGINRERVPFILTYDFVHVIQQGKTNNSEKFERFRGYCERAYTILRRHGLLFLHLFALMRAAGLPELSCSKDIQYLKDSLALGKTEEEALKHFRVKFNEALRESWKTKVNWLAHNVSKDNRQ

[2] = Metabolic stability in human liver microsomes assessed as extraction ratio; format: ADME, Microsome; details: read-out: ERH
Method in brief: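 Human liver microsome CLint scaled up with liver physiology parameters (mg HLM/g liver, g liver/kg body weight) to mL/min/kg. Predicted hepatic clearance (CLH, mL/min/kg) then calculated by the well-stirred model. Extraction ratio taken as predicted CLH divided by hepatic blood flow (QH).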

[3] = target: T2, Phosphatidylinositol 4,5-bisphosphate 3-kinase catalytic subunit alpha isoform (Homo sapiens, UniProt P42336); test: Inhibition of PI3Kalpha
T2 sequence (P42336 whole entry, canonical isoform): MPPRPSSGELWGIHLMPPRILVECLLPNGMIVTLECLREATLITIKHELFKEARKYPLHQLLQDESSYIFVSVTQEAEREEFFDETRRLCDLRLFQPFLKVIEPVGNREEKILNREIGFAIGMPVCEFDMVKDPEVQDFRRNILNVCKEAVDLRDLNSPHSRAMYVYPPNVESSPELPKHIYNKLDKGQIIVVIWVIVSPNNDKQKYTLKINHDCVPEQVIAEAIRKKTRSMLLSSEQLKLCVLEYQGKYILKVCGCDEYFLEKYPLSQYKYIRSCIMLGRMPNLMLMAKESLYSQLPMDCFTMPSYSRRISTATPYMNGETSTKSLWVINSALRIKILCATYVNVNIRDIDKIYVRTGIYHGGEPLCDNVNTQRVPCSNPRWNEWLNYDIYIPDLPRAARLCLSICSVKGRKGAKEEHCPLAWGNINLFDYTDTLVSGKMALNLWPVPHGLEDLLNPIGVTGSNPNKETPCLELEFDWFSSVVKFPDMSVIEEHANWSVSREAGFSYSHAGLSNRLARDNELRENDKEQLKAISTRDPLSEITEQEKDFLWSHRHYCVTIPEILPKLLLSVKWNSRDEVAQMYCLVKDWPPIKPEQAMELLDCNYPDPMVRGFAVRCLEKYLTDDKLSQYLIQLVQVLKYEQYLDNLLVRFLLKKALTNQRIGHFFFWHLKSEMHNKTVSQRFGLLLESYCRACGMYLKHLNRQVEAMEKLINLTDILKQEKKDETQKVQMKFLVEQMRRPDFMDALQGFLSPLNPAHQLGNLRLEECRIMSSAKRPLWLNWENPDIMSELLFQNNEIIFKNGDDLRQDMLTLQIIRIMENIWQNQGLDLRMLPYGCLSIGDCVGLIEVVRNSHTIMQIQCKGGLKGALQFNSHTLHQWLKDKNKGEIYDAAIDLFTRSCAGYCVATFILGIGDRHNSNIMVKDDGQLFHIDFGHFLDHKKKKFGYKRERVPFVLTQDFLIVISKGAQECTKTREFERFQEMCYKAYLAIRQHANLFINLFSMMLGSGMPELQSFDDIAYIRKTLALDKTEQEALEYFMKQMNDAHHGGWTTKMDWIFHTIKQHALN

[4] = target: T3, Serine/threonine-protein kinase mTOR (Homo sapiens, UniProt P42345); test: Inhibition of mTOR
[5] = target: T2, Phosphatidylinositol 4,5-bisphosphate 3-kinase catalytic subunit alpha isoform; test: Inhibition of PI3Kalpha-mediated AKT phosphorylation at S473 by cell based assay
[6] = Metabolic stability in rat liver microsomes assessed as extraction ratio; format: ADME, Microsome; details: read-out: ERH
[7] = Metabolic stability in mouse liver microsomes assessed as extraction ratio; format: ADME, Microsome; details: read-out: ERH
MDR1 (human) = test: Efflux ratio of permeability from basolateral to apical side to apical to basolateral side of dog RRCK cells expressing human MDR1; format: ADME, cell-based, Canis lupus familiaris, MDCKII-LE
[8] = target: T3, Serine/threonine-protein kinase mTOR; test: Inhibition of mTOR at 1 uM
CYP1A2 = target: T4, CYP1A2 (Homo sapiens, UniProt P05177); test: Inhibition of CYP1A2 at 3 uM; format: ADME
T4 sequence (P05177 whole entry): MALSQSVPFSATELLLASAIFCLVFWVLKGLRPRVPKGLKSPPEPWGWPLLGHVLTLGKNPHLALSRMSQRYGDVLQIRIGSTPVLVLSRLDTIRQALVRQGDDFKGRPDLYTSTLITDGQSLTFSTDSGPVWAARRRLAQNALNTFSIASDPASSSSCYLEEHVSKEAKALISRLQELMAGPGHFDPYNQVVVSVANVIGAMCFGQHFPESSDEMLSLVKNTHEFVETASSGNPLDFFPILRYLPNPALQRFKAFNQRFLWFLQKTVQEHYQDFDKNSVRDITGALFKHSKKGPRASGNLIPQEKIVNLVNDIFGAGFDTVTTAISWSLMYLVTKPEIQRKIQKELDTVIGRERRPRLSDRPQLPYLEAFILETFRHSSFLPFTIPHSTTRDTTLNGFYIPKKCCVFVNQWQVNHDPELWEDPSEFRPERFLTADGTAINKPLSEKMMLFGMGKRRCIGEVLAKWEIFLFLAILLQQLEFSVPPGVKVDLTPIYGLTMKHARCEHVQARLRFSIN

CYP2C9 = CYP2C9 (Homo sapiens, UniProt P11712); test: Inhibition of CYP2C9 at 3 uM; format: ADME
Chain of CYP2C9 (P11712 whole entry): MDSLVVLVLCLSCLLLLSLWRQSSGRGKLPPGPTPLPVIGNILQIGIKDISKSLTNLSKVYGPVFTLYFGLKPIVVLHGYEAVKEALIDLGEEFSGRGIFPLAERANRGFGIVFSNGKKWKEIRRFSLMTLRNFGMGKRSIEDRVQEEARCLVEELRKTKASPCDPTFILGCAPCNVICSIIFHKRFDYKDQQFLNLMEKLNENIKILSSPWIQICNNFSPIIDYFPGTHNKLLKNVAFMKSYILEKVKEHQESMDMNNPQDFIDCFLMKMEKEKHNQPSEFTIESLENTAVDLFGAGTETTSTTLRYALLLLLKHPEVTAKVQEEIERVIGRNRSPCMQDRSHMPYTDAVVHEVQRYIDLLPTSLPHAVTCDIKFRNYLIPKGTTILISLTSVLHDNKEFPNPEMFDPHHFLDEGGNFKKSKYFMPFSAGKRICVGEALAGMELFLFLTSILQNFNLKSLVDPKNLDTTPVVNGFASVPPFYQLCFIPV

CYP2D6 = CYP2D6 (Homo sapiens, UniProt P10635); test: Inhibition of CYP2D6 at 3 uM; format: ADME
Chain of CYP2D6 (P10635 whole entry): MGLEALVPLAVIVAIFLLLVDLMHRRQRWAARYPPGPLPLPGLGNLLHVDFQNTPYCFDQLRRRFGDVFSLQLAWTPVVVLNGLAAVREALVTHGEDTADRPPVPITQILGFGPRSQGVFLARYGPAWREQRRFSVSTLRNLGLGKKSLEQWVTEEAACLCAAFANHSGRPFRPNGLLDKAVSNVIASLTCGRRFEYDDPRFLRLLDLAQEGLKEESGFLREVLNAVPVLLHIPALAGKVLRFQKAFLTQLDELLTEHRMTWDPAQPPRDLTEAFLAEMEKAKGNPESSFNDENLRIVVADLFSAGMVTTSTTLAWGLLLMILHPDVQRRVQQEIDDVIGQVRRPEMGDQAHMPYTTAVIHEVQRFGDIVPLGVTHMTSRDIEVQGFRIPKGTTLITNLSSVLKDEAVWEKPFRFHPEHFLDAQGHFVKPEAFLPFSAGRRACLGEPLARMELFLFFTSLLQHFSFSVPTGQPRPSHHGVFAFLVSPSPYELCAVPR

CYP3A4 = CYP3A4 (Homo sapiens, UniProt P08684); test: Inhibition of CYP3A4 at 3 uM; format: ADME
Chain of CYP3A4 (P08684 whole entry): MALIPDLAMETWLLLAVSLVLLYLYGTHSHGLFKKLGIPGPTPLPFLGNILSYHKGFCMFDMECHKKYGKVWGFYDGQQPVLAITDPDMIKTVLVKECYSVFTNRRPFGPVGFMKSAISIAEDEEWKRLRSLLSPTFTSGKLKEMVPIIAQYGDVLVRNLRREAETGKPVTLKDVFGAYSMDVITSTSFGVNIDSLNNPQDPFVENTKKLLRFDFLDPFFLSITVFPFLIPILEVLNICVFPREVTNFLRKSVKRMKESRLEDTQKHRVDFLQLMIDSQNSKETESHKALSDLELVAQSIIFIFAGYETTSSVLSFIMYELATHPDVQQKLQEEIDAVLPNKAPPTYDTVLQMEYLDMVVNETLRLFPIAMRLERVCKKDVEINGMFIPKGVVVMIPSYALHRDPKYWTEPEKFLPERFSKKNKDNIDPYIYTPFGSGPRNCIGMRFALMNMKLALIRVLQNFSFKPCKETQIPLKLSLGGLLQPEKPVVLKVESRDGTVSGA

[9] = Drug excretion in bile duct cannulated rat bile; format: ADME; details: read-out: Drug excretion
[10] = Drug excretion in bile duct cannulated rat urine; format: ADME; details: read-out: Drug excretion

SMILES: N#Cc1c(N2CCOCC2)sc(-c2ncn[nH]2)c1-c1ccc(Cl)cc1Cl
Activity (NCI-H460): Active
Activity (NCI-H1975): Active
Activity (NCI-H23): Active
Activity (NCI-H1650): Active
inhibition [1]: Active

SMILES: N#Cc1ccc(-c2c(-c3ncn[nH]3)sc(N3CCOCC3)c2C#N)c(F)c1
inhibition [1]: Active

SMILES: N#Cc1c(N2CCOCC2)sc(C(N)=O)c1-c1ccc(Cl)cc1
Ki [3]: 13 nM
IC50 [5]: 760 nM
inhibition [8]: 47%

SMILES: N#Cc1c(N2CCOCC2)sc(-c2cn[nH]n2)c1-c1ccc(Cl)cc1
hepatic extraction ratio [2]: 0.7
Ki [3]: 3 nM

SMILES: Cc1nnc(-c2sc(N3CCOCC3)c(C#N)c2-c2ccc(Cl)cc2)o1
Ki [3]: 1280 nM

SMILES: N#Cc1c(N2CCOCC2)sc(C(=O)O)c1-c1ccc(Cl)cc1
Ki [3]: 230 nM

SMILES: N#Cc1c(N2CCOCC2)sc(-c2cn[nH]c2)c1-c1ccc(Cl)cc1
Ki [3]: 175 nM

Further compounds by falling Ki [3], results first:

hepatic extraction ratio [2]: 0.7
Ki [3]: 1.8 nM
SMILES: N#Cc1c(N2CCOCC2)sc(-c2cc[nH]n2)c1-c1ccc(Cl)cc1

hepatic extraction ratio [2]: 0.3
Ki [3]: 1.7 nM
Ki [4]: 434 nM
IC50 [5]: 73 nM
SMILES: N#Cc1c(N2CCOCC2)sc(-c2nc[nH]n2)c1-c1ccc(Cl)cc1

hepatic extraction ratio [2]: 0.35
Ki [3]: 0.6 nM
Ki [4]: 1440 nM
IC50 [5]: 79 nM
hepatic extraction ratio [6]: 0.529
hepatic extraction ratio [7]: 0.639
efflux ratio (MDR1 (human)): 2.6
SMILES: N#Cc1ccc(-c2c(-c3nnc[nH]3)sc(N3CCOCC3)c2C#N)c(F)c1

hepatic extraction ratio [2]: 0.3
Ki [3]: 0.35 nM
Ki [4]: 2470 nM
IC50 [5]: 35 nM
hepatic extraction ratio [6]: 0.89
hepatic extraction ratio [7]: 0.88
efflux ratio (MDR1 (human)): 2.56
inhibition at 3 µM (CYP1A2): < 30%
inhibition at 3 µM (CYP2C9): < 30%
inhibition at 3 µM (CYP2D6): < 30%
inhibition at 3 µM (CYP3A4): < 30%
dose excreted [9]: < 1%
dose excreted [10]: < 1%
SMILES: N#Cc1c(N2CCOCC2)sc(-c2nnc[nH]2)c1-c1ccc(Cl)cc1Cl
